Results from ChEMBL document CHEMBL4665858, “New BODIPYs for photodynamic therapy (PDT): Synthesis and activity on human cancer cell lines” (Bioorg Med Chem, 2020).
pIC50: −log10 of the molar value. Active and inactive are the calls of the source. The calls are words filed in the database; no cut-off is given here.

Key:
SK-OV-3 [1] = assay: Antimigratory activity against human SK-OV-3 cells assessed as open scratch wound at 2.5 nM preincubated for 24 hrs followed by irradiated with green LED for 2 hrs measured immediately in drug free medium by scratch wound healing based microscopic analysis (Rvb 38.27 +/- 3.02%); type: functional
[2] = Drug uptake in human MCF7 cells assessed as intracellular accumulation at 10 uM incubated for 24 hrs spectrophotometric analysis; type: ADME, cell-based; conditions: mcf7, 24 h
Summary of the method: (§1)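 Cells (3 × 10^6 per 75 cm² flask) grown 48 h, then exposed 24 h to BODIPY at 10 µM. Cells trypsinized and lysed in 0.1 M NaOH/1% SDS (5 × 10^6 cells/mL). Absorbance read at λmax; intracellular amount taken from a calibration curve prepared in SDS-lysed cells. 3–5 independent experiments.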

MCF7 [3] = assay: Induction of cell cycle arrest in human MCF7 cells assessed as cell cycle distribution at antiproliferative IC50 incubated for 24 hrs by PI staining based flow cytometric analysis; type: functional
SK-OV-3 [4] = assay: Induction of ROS generation in human SK-OV-3 cells at antiproliferative IC50 preincubated for 24 hrs followed by irradiated with green LED for 2 hrs measured at the end of irradiation in drug free medium by DCFH-DA dye based flow cytometry relative to control
MCF7 [5] = assay: Induction of ROS generation in human MCF7 cells at antiproliferative IC50 preincubated for 24 hrs followed by irradiated with green LED for 2 hrs then incubated in dark for 24 hrs in drug free medium by DCFH-DA dye based flow cytometry relative to control; type: functional, cell-based
MCF7 [6] = assay: Induction of apoptosis in human MCF7 cells assessed as increase in apoptotic cells at antiproliferative IC50 preincubated for 24 hrs followed by irradiated with green LED for 2 hrs then incubated in dark for 24 hrs in drug free medium by PI staining based flow cytometric analysis; type: functional, cell-based
Summary of the method: (§2)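 PI-stained cells analyzed by flow cytometry (575 nm); apoptotic fraction taken from the sub-G1 peak in log-mode histograms. Untreated controls; 3–5 independent experiments.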

[7] = Drug uptake in human SK-OV-3 cells assessed as intracellular accumulation at 10 uM incubated for 24 hrs spectrophotometric analysis; type: ADME, cell-based; conditions: sk-ov-3, 24 h; summary of the method: as §1
SK-OV-3 [8] = assay: Induction of apoptosis in human SK-OV-3 cells assessed as increase in apoptotic cells at antiproliferative IC50 preincubated for 24 hrs followed by irradiated with green LED for 2 hrs then incubated in dark for 24 hrs in drug free medium by PI staining based flow cytometric analysis; type: functional, cell-based; summary of the method: as §2
[9] = Drug uptake in human HCT116 cells assessed as intracellular accumulation at 10 uM incubated for 24 hrs spectrophotometric analysis; type: ADME, cell-based; conditions: hct-116, 24 h; summary of the method: as §1
MCF7 [10] = assay: Induction of cell cycle arrest in human MCF7 cells assessed as accumulation at G1 phase at antiproliferative IC50 preincubated for 24 hrs followed by irradiated with green LED for 2 hrs then incubated in dark for 24 hrs in drug free medium by PI staining based flow cytometric analysis; type: functional
Summary of the method: (§3)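 DNA content measured by PI flow cytometry (575 nm) in linear mode to give cell-cycle phase distribution. Untreated controls; 3 independent experiments.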

MCF7 [11] = assay: Induction of cell cycle arrest in human MCF7 cells assessed as cell cycle distribution at antiproliferative IC50 preincubated for 24 hrs followed by irradiated with green LED for 2 hrs then incubated in dark for 24 hrs in drug free medium by PI staining based flow cytometric analysis; type: functional; summary of the method: as §3
SK-OV-3 [12] = assay: Antimigratory activity against human SK-OV-3 cells assessed as open scratch wound at 0.75 nM incubated for 24 hrs by scratch wound healing based microscopic analysis; type: functional, cell-based
HCT-116 [13] = assay: Induction of cell cycle arrest in human HCT116 cells assessed as cell cycle distribution at antiproliferative IC50 preincubated for 24 hrs followed by irradiated with green LED for 2 hrs then incubated in dark for 24 hrs in drug free medium by PI staining based flow cytometric analysis; type: functional; summary of the method: as §3
HCT-116 [14] = assay: Induction of ROS generation in human HCT116 cells at antiproliferative IC50 preincubated for 24 hrs followed by irradiated with green LED for 2 hrs then incubated in dark for 24 hrs in drug free medium by DCFH-DA dye based flow cytometry relative to control; type: functional, cell-based
MCF7 [15] = assay: Induction of apoptosis in human MCF7 cells assessed as increase in apoptotic incubated for 24 hrs by PI staining based flow cytometric analysis; type: functional, cell-based
SK-OV-3 [16] = assay: Antimigratory activity against human SK-OV-3 cells assessed as open scratch wound at 2.5 nM preincubated for 24 hrs followed by irradiated with green LED for 2 hrs then incubated in dark for 24 hrs in drug free medium by scratch wound healing based microscopic analysis (reference value: 8.68 +/- 0.58%); type: functional
MCF7 [17] = assay: Antiproliferative activity against human MCF7 cells assessed as reduction in cell viability preincubated for 24 hrs followed by irradiated with green LED for 2 hrs then incubated in dark for 24 hrs in drug free medium by MTT assay; type: functional, cell-based; conditions: MCF7, light or radiation study
Summary of the method: (§4)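 HCT116 and SKOV3 grown in DMEM, MCF7 in RPMI1640, all with 10% FBS. Cells attached 24 h, then exposed 24 h to BODIPY (0.1–200 nM) at 37 °C. Medium replaced by PBS and cells irradiated 2 h with green LED, then held 24 h in the dark in drug-free medium. MTT (2 mg/mL) added for 3 h; DMSO-dissolved formazan read by absorbance. IC50 from dose-response curves; 3–5 independent experiments.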

HCT-116 [18] = assay: Antiproliferative activity against human HCT116 cells assessed as reduction in cell viability preincubated for 24 hrs followed by irradiated with green LED for 2 hrs then incubated in dark for 24 hrs in drug free medium by MTT assay; type: functional, cell-based; conditions: HCT-116, light or radiation study; summary of the method: as §4
SK-OV-3 [19] = assay: Induction of cell cycle arrest in human SK-OV-3 cells assessed as cell cycle distribution at antiproliferative IC50 incubated for 24 hrs by PI staining based flow cytometric analysis; type: functional
SK-OV-3 [20] = assay: Antiproliferative activity against human SK-OV-3 cells assessed as reduction in cell viability preincubated for 24 hrs followed by irradiated with green LED for 2 hrs then incubated in dark for 24 hrs in drug free medium by MTT assay; type: functional, cell-based; conditions: SK-OV-3, light or radiation study; summary of the method: as §4
HCT-116 [21] = assay: Induction of cell cycle arrest in human HCT116 cells assessed as cell cycle distribution at antiproliferative IC50 incubated for 24 hrs by PI staining based flow cytometric analysis; type: functional
SK-OV-3 [22] = assay: Induction of cell cycle arrest in human SK-OV-3 cells assessed as cell cycle distribution at antiproliferative IC50 preincubated for 24 hrs followed by irradiated with green LED for 2 hrs then incubated in dark for 24 hrs in drug free medium by PI staining based flow cytometric analysis; type: functional; summary of the method: as §3
MCF7 [23] = assay: Induction of apoptosis in human MCF7 cells assessed as increase in necrotic cells at antiproliferative IC50 preincubated for 24 hrs followed by irradiated with green LED for 2 hrs then incubated in dark for 24 hrs in drug free medium by PI staining based flow cytometric analysis; type: functional, cell-based; summary of the method: as §2
SK-OV-3 [24] = assay: Antimigratory activity against human SK-OV-3 cells assessed as open scratch wound at 2.5 nM incubated for 24 hrs by scratch wound healing based microscopic analysis; type: functional, cell-based
SK-OV-3 [25] = assay: Induction of apoptosis in human SK-OV-3 cells assessed as increase in necrotic cells at antiproliferative IC50 preincubated for 24 hrs followed by irradiated with green LED for 2 hrs then incubated in dark for 24 hrs in drug free medium by PI staining based flow cytometric analysis; type: functional, cell-based; summary of the method: as §2
SK-OV-3 [26] = assay: Induction of apoptosis in human SK-OV-3 cells assessed as increase in apoptotic incubated for 24 hrs by PI staining based flow cytometric analysis; type: functional, cell-based
HCT-116 [27] = assay: Induction of apoptosis in human HCT116 cells assessed as increase in apoptotic incubated for 24 hrs by PI staining based flow cytometric analysis; type: functional, cell-based
HCT-116 [28] = assay: Induction of cell cycle arrest in human HCT116 cells assessed as accumulation at G1 phase at antiproliferative IC50 preincubated for 24 hrs followed by irradiated with green LED for 2 hrs then incubated in dark for 24 hrs in drug free medium by PI staining based flow cytometric analysis; type: functional; summary of the method: as §3
SK-OV-3 [29] = assay: Antimigratory activity against human SK-OV-3 cells assessed as open scratch wound at 0.75 nM preincubated for 24 hrs followed by irradiated with green LED for 2 hrs measured immediately in drug free medium by scratch wound healing based microscopic analysis (Rvb 38.27 +/- 3.02%); type: functional
SK-OV-3 [30] = assay: Induction of cell cycle arrest in human SK-OV-3 cells assessed as accumulation at G1 phase at antiproliferative IC50 preincubated for 24 hrs followed by irradiated with green LED for 2 hrs then incubated in dark for 24 hrs in drug free medium by PI staining based flow cytometric analysis; type: functional; summary of the method: as §3
SK-OV-3 [31] = assay: Antimigratory activity against human SK-OV-3 cells assessed as open scratch wound at 0.75 nM preincubated for 24 hrs followed by irradiated with green LED for 2 hrs then incubated in dark for 24 hrs in drug free medium by scratch wound healing based microscopic analysis (reference value: 8.68 +/- 0.58%); type: functional

CC1=C(I)C(C)=[N+]2C1=C(c1ccc(OCCCCCCCCBr)cc1)c1c(C)c(I)c(C)n1[B-]2(F)F
Activity (SK-OV-3 [1]): 37.71%
Drug uptake [2]: Active
Activity (MCF7 [3]): inactive
Activity (SK-OV-3 [4]): Active
Activity (MCF7 [5]): inactive
Activity (MCF7 [6]): Active
Drug uptake [7]: Active
Activity (SK-OV-3 [8]): Active
Drug uptake [9]: Active
Activity (MCF7 [10]): inactive
Activity (MCF7 [11]): inactive
Activity (SK-OV-3 [12]): inactive
Activity (HCT-116 [13]): inactive
Activity (HCT-116 [14]): inactive
Activity (MCF7 [15]): inactive
Activity (SK-OV-3 [16]): 13.53%
pIC50 (MCF7 [17]): 7.64
pIC50 (HCT-116 [18]): 7.93
Activity (SK-OV-3 [19]): inactive
pIC50 (SK-OV-3 [20]): 7.81
Activity (HCT-116 [21]): inactive
Activity (SK-OV-3 [22]): inactive
Activity (MCF7 [23]): Active
Activity (SK-OV-3 [24]): inactive
Activity (SK-OV-3 [25]): Active
Activity (SK-OV-3 [26]): inactive
Activity (HCT-116 [27]): inactive
Activity (HCT-116 [28]): inactive

CC1=C(I)C(C)=[N+]2C1=C(c1ccc(OCCCCBr)cc1)c1c(C)c(I)c(C)n1[B-]2(F)F
Drug uptake [2]: Active
Activity (MCF7 [3]): inactive
Activity (SK-OV-3 [4]): Active
Activity (MCF7 [5]): inactive
Activity (MCF7 [6]): Active
Drug uptake [7]: Active
Activity (SK-OV-3 [8]): Active
Drug uptake [9]: Active
Activity (MCF7 [10]): inactive
Activity (MCF7 [11]): inactive
Activity (SK-OV-3 [12]): inactive
Activity (SK-OV-3 [29]): 35.19%
Activity (HCT-116 [13]): inactive
Activity (HCT-116 [14]): inactive
Activity (SK-OV-3 [30]): inactive
Activity (MCF7 [15]): inactive
Activity (SK-OV-3 [31]): 24.81%
pIC50 (MCF7 [17]): 8.16
pIC50 (HCT-116 [18]): 8.70
Activity (SK-OV-3 [19]): inactive
pIC50 (SK-OV-3 [20]): 8.45
Activity (HCT-116 [21]): inactive
Activity (SK-OV-3 [22]): inactive
Activity (MCF7 [23]): Active
Activity (SK-OV-3 [24]): inactive
Activity (SK-OV-3 [25]): Active
Activity (SK-OV-3 [26]): inactive
Activity (HCT-116 [27]): inactive
Activity (HCT-116 [28]): inactive
